Results as given in ChEMBL document CHEMBL4145441, “Discovery of N-(5-((5-chloro-4-((2-(isopropylsulfonyl)phenyl)amino)pyrimidin-2-yl)amino)-4-methoxy-2-(4-methyl-1,4-diazepan-1-yl)phenyl)acrylamide (CHMFL-ALK/EGFR-050) as a potent ALK/EGFR dual kinase inhibitor capable of overcoming a variety of ALK/EGFR associated drug resistant mutants in NSCLC” (Eur J Med Chem, 2017).
Calls of active or inactive are those of the source. The calls are words filed in the database; no cut-off is given here.

Tests used:
[1] = molecular target: T1, ALK tyrosine kinase receptor (Homo sapiens, UniProt Q9UM73); assay: Inhibition of ALK phosphorylation at Tyr1604 residue in human NCI-H3122 cells harboring EML4-fused ALK at 100 nM after 2 hrs by immunoblot method; assay type: cell-based
NCI-H1975 [2] = assay: Antitumor activity against human NCI-H1975 cells xenografted in po dosed nu/nu mouse assessed as tumor growth inhibition administered for 21 days
NCI-H2228 = assay: Antiproliferative activity against human NCI-H2228 cells harboring EML4-fused ALK varian3 after 72 hrs by CellTiter-Glo assay; assay type: functional; conditions: NCI-H2228, 72 h
[3] = molecular target: T2, Epidermal growth factor receptor (Homo sapiens, UniProt P00533); assay: Inhibition of EGFR in human PC9 cells assessed as inhibition of ERK-1/2 phosphorylation at Thr202/Tyr204 residues at 30 nM after 4 hrs by immunoblotting method; assay type: cell-based
[4] = tested on: Epidermal growth factor receptor (Homo sapiens), P00533 [C797S]; assay: Inhibition of TEL-fused EGFR C797S mutant (unknown origin) expressed in mouse BAF3 cells assessed as decrease in cell proliferation after 72 hrs by CellTiter-Glo assay; assay type: cell-based
[5] = molecular target: T2, Epidermal growth factor receptor; assay: Inhibition of EGFR phosphorylation at Y1068 in human NCI-H1975 cells at 30 nM after 4 hrs by immunoblotting method; assay type: cell-based
[6] = molecular target: T1, ALK tyrosine kinase receptor; assay: Inhibition of ALK in human NCI-H3122 cells harboring EML4-fused ALK assessed as reduction in ALK-induced AKT phosphorylation at Ser473 residue up to 3 uM after 2 hrs by immunoblot method; assay type: cell-based
Homo sapiens [7] = species: Homo sapiens; assay: Selectivity index, ratio of IC50 for recombinant human wild-type His-tagged EGFR to IC50 for recombinant human GST-tagged EGFR L858R/T790M mutant
NCI-H1975 [8] = assay: Induction of apoptosis in human NCI-H1975 cells xenografted in po dosed nu/nu mouse administered for 21 days by DAB-chromogen-based TUNEL assay
PC-9 [9] = assay: Cell cycle arrest in human PC9 cells assessed as accumulation at G0/G1 phase at 0.03 to 1 uM after 24 hrs by propidium iodide/RNase staining-based flow cytometry; assay type: functional
[10] = AUC (0 to t) in Sprague-Dawley rat at 10 mg/kg, po; assay type: ADME, organism-based; conditions: in vivo
In short: (§1)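 Rats dosed once intravenously at 1 mg/kg or orally at 10 mg/kg. Plasma exposure parameters derived: AUC0-t, AUC0-∞, MRT(0-t), Cmax, Tmax, T1/2 and oral bioavailability (F%). Values reported as mean ± spread.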

[11] = MRT (0 to t) in Sprague-Dawley rat at 1 mg/kg, iv; assay type: ADME, organism-based; conditions: in vivo
In short: (§2)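 Pharmacokinetics in rats given a single dose either intravenously at 1 mg/kg or orally at 10 mg/kg. Plasma parameters derived include AUC0-t, AUC0-∞, MRT(0-t), Cmax, Tmax, T1/2 and oral F (%).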

Homo sapiens [12] = species: Homo sapiens; assay: Selectivity index, ratio of IC50 for recombinant human wild-type His-tagged EGFR to IC50 for recombinant human GST-tagged EGFR T790M mutant
NCI-H1975 [13] = assay: Growth inhibition of human NCI-H1975 cells after 72 hrs by CellTiter-Glo assay; assay type: functional; conditions: NCI-H1975, 72 h
In short: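 Antiproliferative GI50 against H1975 and H3122 cells; each GI50 value obtained from triplicate testing.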

[14] = Antiproliferative activity against mouse BAF3 cells after 72 hrs by CellTiter-Glo assay; assay type: cell-based
A549 = assay: Induction of apoptosis in human A549 cells assessed as increase in cleaved caspase-3 expression level up to 1 uM after 24 hrs by Western blot method; assay type: functional, cell-based
PC-9 [15] = assay: Antiproliferative activity against human PC9 cells harboring EGFR del19 mutant after 72 hrs by CellTiter-Glo assay; assay type: functional; conditions: PC-9, 72 h
[16] = Tmax in Sprague-Dawley rat at 1 mg/kg, iv; assay type: ADME, organism-based; conditions: in vivo; in short: as §2
NCI-H3122 = assay: Antitumor activity against human NCI-H3122 cells xenografted in po dosed nu/nu mouse assessed as decrease in cell proliferation administered for 28 days by Ki67 staining-based immunohistochemical analysis; assay type: functional, organism-based
[17] = molecular target: ALK tyrosine kinase receptor (Homo sapiens, UniProt Q9UM73, L1196M); assay: Inhibition of recombinant human N-terminal GST/His6-fused ALK L1196M mutant expressed in Sf9 insect cells using Tyr 1 peptide as substrate after 1 hr by Z-LYTE assay
[18] = molecular target: T2, Epidermal growth factor receptor; assay: Inhibition of EGFR in human A549 cells assessed as reduction in EGF-induced ERK phosphorylation at Thr202/Tyr204 residues up to 3 uM after 4 hrs by immunoblotting method; assay type: cell-based
[19] = Tmax in Sprague-Dawley rat at 10 mg/kg, po; assay type: ADME, organism-based; conditions: in vivo; in short: as §2
[20] = molecular target: ALK tyrosine kinase receptor (Homo sapiens, UniProt Q9UM73, C1156Y); assay: Inhibition of recombinant human N-terminal GST/His6-fused ALK C1156Y mutant expressed in Sf9 insect cells using Tyr 1 peptide as substrate after 1 hr by Z-LYTE assay
[21] = AUC (0 to infinity) in Sprague-Dawley rat at 1 mg/kg, iv; assay type: ADME, organism-based; parameters: dose 1 mg/kg, route intravenous, time infinity; conditions: in vivo; in short: as §1
NCI-H3255 = assay: Antiproliferative activity against human H3255 cells harboring EGFR L858R mutant after 72 hrs by CellTiter-Glo assay; assay type: functional; conditions: NCI-H3255, 72 h
[22] = molecular target: T2, Epidermal growth factor receptor; assay: Inhibition of EGFR in human A549 cells assessed as reduction in EGF-induced STAT3 phosphorylation at Tyr705 residue up to 3 uM after 4 hrs by immunoblotting method; assay type: cell-based

T2 sequence (P00533 whole entry, the tested form may be a part): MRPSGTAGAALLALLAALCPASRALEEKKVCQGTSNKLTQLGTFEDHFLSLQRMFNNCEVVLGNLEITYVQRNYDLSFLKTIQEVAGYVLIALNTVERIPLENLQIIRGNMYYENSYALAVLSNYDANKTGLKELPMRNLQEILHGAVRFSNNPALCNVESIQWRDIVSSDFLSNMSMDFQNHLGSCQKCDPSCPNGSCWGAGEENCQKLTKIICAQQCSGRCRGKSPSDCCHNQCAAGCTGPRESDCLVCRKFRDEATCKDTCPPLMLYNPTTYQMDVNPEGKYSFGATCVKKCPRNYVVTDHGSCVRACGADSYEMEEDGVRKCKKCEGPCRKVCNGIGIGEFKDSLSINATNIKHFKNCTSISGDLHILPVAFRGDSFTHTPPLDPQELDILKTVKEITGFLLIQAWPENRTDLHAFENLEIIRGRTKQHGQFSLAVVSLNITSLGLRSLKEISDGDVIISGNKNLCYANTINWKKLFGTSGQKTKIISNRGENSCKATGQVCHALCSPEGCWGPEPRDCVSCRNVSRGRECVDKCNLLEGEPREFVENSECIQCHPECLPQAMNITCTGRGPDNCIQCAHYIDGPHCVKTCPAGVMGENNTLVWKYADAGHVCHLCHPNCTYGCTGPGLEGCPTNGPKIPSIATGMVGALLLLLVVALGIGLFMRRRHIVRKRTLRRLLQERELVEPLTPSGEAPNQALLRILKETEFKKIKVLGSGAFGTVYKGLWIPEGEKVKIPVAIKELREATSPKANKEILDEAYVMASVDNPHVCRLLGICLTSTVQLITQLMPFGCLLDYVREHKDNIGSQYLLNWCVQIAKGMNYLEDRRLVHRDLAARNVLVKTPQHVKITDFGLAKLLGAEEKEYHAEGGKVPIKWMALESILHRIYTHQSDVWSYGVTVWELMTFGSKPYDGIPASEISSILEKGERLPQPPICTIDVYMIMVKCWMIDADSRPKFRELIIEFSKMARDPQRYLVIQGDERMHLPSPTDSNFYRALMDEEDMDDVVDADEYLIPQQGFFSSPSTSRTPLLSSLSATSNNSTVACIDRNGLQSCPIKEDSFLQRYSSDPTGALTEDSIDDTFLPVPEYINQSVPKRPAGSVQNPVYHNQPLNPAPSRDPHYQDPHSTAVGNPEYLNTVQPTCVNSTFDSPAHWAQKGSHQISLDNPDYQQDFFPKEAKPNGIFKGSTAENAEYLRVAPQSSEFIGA
T1 sequence (Q9UM73 19-1620 limits assumed): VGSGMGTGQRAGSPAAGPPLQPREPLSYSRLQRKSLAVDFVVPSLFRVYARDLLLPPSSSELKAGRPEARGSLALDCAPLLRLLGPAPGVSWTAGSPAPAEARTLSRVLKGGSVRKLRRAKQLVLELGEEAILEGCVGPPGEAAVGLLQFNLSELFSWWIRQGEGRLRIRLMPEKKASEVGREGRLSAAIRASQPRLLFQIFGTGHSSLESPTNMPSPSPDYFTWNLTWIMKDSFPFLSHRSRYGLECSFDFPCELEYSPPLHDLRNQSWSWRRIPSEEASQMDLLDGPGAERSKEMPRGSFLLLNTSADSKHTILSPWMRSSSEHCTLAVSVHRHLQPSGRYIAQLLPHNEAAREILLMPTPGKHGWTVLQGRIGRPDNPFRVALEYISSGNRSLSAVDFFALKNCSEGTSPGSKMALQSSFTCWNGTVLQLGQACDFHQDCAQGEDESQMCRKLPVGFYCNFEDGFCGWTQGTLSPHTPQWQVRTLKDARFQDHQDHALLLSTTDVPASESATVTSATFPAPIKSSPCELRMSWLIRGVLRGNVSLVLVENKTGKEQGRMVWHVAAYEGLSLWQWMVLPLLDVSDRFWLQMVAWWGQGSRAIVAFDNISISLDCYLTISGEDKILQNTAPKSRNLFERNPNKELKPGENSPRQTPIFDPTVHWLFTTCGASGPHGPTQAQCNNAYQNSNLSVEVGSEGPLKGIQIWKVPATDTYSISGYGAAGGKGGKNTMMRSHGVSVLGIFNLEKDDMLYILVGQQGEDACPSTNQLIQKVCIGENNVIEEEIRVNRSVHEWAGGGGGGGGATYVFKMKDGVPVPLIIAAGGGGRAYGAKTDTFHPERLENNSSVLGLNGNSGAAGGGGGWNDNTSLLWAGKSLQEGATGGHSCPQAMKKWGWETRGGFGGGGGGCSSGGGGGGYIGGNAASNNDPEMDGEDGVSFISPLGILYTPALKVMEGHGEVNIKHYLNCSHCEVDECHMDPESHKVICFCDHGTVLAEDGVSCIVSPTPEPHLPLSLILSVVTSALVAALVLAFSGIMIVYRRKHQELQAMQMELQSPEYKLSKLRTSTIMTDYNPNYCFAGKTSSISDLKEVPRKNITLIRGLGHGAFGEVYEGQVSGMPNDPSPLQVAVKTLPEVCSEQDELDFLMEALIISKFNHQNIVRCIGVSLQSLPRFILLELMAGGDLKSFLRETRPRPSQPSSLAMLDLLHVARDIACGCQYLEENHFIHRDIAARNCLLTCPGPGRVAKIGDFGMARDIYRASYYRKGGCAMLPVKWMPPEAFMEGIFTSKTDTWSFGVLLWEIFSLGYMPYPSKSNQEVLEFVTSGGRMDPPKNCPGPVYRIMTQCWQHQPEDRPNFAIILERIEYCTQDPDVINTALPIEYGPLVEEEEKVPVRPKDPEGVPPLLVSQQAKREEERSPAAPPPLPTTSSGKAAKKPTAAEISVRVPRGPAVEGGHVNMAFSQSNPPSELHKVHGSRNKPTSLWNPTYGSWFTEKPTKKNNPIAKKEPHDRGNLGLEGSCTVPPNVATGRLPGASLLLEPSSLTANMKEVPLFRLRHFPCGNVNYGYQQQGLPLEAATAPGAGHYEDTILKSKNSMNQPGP
ALK tyrosine kinase receptor (Homo sapiens, UniProt Q9UM73, L1196M), sequence (Q9UM73 19-1620 L1196M limits assumed): as the sequence (Q9UM73 19-1620 limits assumed) above, with L1178M counted along it
Epidermal growth factor receptor (Homo sapiens), P00533 [C797S], sequence (P00533 whole entry C797S, the tested form may be a part): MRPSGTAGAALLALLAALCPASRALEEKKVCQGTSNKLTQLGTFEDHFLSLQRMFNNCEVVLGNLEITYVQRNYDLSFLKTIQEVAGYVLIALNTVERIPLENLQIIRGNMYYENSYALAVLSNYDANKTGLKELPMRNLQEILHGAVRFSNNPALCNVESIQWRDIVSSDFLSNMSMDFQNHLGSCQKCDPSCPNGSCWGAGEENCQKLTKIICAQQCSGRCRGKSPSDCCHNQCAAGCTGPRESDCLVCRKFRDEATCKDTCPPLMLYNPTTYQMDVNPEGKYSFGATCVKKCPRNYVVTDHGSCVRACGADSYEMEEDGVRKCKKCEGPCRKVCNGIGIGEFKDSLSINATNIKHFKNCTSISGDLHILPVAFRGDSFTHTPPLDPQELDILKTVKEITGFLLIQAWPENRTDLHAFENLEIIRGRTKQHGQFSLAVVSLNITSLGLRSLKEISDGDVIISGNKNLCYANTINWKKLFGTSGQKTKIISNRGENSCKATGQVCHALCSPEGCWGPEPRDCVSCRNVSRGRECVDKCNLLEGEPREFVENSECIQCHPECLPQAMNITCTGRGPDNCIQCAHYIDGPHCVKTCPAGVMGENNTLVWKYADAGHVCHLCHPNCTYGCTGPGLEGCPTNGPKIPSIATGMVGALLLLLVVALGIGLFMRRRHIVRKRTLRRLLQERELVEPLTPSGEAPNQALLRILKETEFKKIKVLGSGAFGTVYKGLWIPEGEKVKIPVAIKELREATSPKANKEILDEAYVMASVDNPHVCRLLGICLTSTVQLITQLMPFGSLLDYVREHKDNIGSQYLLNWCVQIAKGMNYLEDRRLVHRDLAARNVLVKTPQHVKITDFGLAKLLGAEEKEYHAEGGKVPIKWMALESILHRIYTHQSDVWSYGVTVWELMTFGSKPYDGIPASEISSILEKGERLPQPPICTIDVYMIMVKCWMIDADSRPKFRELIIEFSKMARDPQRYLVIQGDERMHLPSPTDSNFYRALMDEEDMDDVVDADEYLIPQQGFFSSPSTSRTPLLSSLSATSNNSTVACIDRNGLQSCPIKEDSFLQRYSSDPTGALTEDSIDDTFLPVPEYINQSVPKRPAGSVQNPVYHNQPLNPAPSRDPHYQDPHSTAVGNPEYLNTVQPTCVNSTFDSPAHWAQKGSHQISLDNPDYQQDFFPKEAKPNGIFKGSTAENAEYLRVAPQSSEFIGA
ALK tyrosine kinase receptor (Homo sapiens, UniProt Q9UM73, C1156Y), sequence (Q9UM73 19-1620 C1156Y limits assumed): as the sequence (Q9UM73 19-1620 limits assumed) above, with C1138Y counted along it

With `C=CC(=O)Nc1cc(Nc2ncc(Cl)c(Nc3ccccc3S(=O)(=O)C(C)C)n2)c(OC)cc1N1CCCN(C)CC1` the inhibition [1] was “Active”, the TGI (NCI-H1975 [2]) was “Dose-dependent effect” and the GI50 (NCI-H2228) was 28 nM. The inhibition [3] was “Active”, the GI50 [4] was 230 nM and the inhibition [5] was “Active”. The inhibition [6] was “Active”, the Ratio IC50 (Homo sapiens [7]) was 20 to 30 and the Activity (NCI-H1975 [8]) was “Dose-dependent effect”. For the same compound, the Activity (PC-9 [9]) was “Active”, the AUC(0-t) [10] was 1140 ng·h/mL and the MRT last [11] was 56.8 min. It also gave a Ratio IC50 (Homo sapiens [12]) of 20 to 30, a GI50 (NCI-H1975 [13]) of 15 nM and a GI50 at 72 h [14] of 1200 nM. The Activity (A549) was “inactive”, the GI50 (PC-9 [15]) was 15 nM and the Tmax [16] was 1.02 min. For the same compound, the Activity (NCI-H3122) was “Dose-dependent effect”, the IC50 [17] was 0.59 nM and the inhibition [18] was “inactive”. For the same compound, the Tmax [19] was 240 min, the IC50 [20] was 1 nM and the AUC(0-inf) [21] was 720 ng·h/mL. For the same compound, the GI50 (NCI-H3255) was 31 nM and the inhibition [22] was “inactive”.
